Results reported in ChEMBL document CHEMBL1142957, “Total structure and inhibition of tumor cell proliferation of laxaphycins” (J Med Chem, 2007).

Legend:
CEM-VM1 [1] = test: Antiproliferative activity against teniposide-resistant CEM/VM1 after 72 hrs in presence of 1 uM laxaphycin A; type: functional, cell-based; settings: Homo sapiens, CEM-VM1, 72 h
Method in brief: (§1)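 Leukemic lymphoblasts (parent CCRF-CEM, Pgp-overexpressing CEM/VLB100, topo II-altered CEM/VM-1) grown in RPMI 1640 with 10% FCS and antibiotics, 37 °C, 5% CO2. Serial dilutions in medium added to 2 × 10⁵ cells/mL for 3 days, medium not renewed. Survivors counted on a Coulter counter. Triplicate, averaged.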

CCRF-CEM [2] = test: Interaction index, ratio of IC50 for CCRF-CEM cells in presence of 0.2 uM laxaphycin A/IC50 for CCRF-CEM cells; type: functional, Homo sapiens
CCRF-CEM [3] = test: Interaction index, ratio of IC50 for CCRF-CEM cells in presence of 2 uM laxaphycin A/IC50 for CCRF-CEM cells; type: functional, Homo sapiens
MCF7 [4] = test: Cytotoxicity against human MCF7 cells after 48 hrs by Hoechst 33342 assay; type: cell-based; settings: MCF7, 48 h
Method in brief: (§2)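 Adherent lines in Glutamax MEM with Earle's salts, FCS, vitamins, pyruvate, NEAA, glutamine, gentamycin. Seeded 5 × 10³ cells/well, adhered 16 h, then 48 h continuous exposure in 0.5% DMSO (solvent control). After resazurin read, cells PBS-rinsed and stored at −80 °C. Then thawed and given 30 µg/mL Hoechst 33342 in Tris pH 7.4/EDTA/NaCl buffer, 1 h at 37 °C, fluorescence 360/460 nm (DNA ∝ biomass). Two independent assays in triplicate, mean ± SD.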

CEM-VM1 [5] = test: Interaction index, ratio of IC50 for CEM/VM1 cells in presence of 1 uM laxaphycin A/IC50 for CEM/VM1 cells; type: functional, Homo sapiens
[6] = Cytotoxicity against human fibroblasts after 48 hrs by Hoechst 33342 assay; type: cell-based; settings: fibroblast; method in brief: as §2
[7] = Cytotoxicity against teniposide-resistant CEM/VM1 cells after 72 hrs; type: cell-based; settings: Homo sapiens, CEM-VM1, 72 h; method in brief: as §1
CEM-VLB [8] = test: Interaction index, ratio of IC50 for CEM/VLB100 cells in presence of 0.4 uM laxaphycin A/IC50 for CEM/VLB100 cells; type: functional, Homo sapiens
[9] = Cytotoxicity against human […] cells after 48 hrs by Hoechst 33342 assay; type: cell-based; method in brief: as §2
CEM-VLB [10] = test: Antiproliferative activity against vinblastine-resistant CEM/VLB100 after 72 hrs in presence of 2 uM laxaphycin A; type: functional, cell-based; settings: Homo sapiens; method in brief: as §1
PC-3 [11] = test: Cytotoxicity against human androgen-resistant PC3 cells after 48 hrs by RRT; type: cell-based; settings: PC-3, 48 h
Method in brief: (§3)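 Adherent lines in supplemented Glutamax MEM, 37 °C, 5% CO2. Seeded 5 × 10³ cells/well, adhered 16 h, then treated 48 h continuously, alone or in combination, in 0.5% DMSO (solvent control). Resazurin 25 µg/mL in MEM added, 1 h at 37 °C, fluorescence 530/590 nm. Survival = % of control after blank subtraction; IC50 from concentration–survival curve. Two independent assays in triplicate.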

[12] = Cytotoxicity against human fibroblasts after 48 hrs by RRT; type: cell-based; settings: fibroblast; method in brief: as §3
CEM-VM1 [13] = test: Interaction index, ratio of IC50 for CEM/VM1 cells in presence of 0.2 uM laxaphycin A/IC50 for CEM/VM1 cells; type: functional, Homo sapiens
CEM-VM1 [14] = test: Antiproliferative activity against teniposide-resistant CEM/VM1 after 72 hrs in presence of 0.4 uM laxaphycin A; type: functional, cell-based; settings: Homo sapiens, CEM-VM1, 72 h; method in brief: as §1
L929 [15] = test: Cytotoxicity against mouse L929 cells after 48 hrs by RRT; type: cell-based; settings: l929, 48 h; method in brief: as §3
CCRF-CEM [16] = test: Antiproliferative activity against drug-sensitive CCRF-CEM cells after 72 hrs in presence of 2 uM laxaphycin A; type: functional, cell-based; settings: Homo sapiens; method in brief: as §1
CCRF-CEM [17] = test: Interaction index, ratio of IC50 for CCRF-CEM cells in presence of 1 uM laxaphycin A/IC50 for CCRF-CEM cells; type: functional, Homo sapiens
CCRF-CEM [18] = test: Cytotoxicity against drug-sensitive CCRF-CEM cells after 72 hrs; type: cell-based; settings: Homo sapiens; method in brief: as §1
[19] = Cytotoxicity against human M4Beu cells after 48 hrs by Hoechst 33342 assay; type: cell-based; method in brief: as §2
CEM-VM1 [20] = test: Antiproliferative activity against teniposide-resistant CEM/VM1 after 72 hrs in presence of 2 uM laxaphycin A; type: functional, cell-based; settings: Homo sapiens, CEM-VM1, 72 h; method in brief: as §1
CEM-VLB [21] = test: Antiproliferative activity against vinblastine-resistant CEM/VLB100 after 72 hrs in presence of 1 uM laxaphycin A; type: functional, cell-based; settings: Homo sapiens; method in brief: as §1
CCRF-CEM [22] = test: Antiproliferative activity against drug-sensitive CCRF-CEM cells after 72 hrs in presence of 0.2 uM laxaphycin A; type: functional, cell-based; settings: Homo sapiens; method in brief: as §1
[23] = Cytotoxicity against human M4Beu cells after 48 hrs by RRT; type: cell-based; method in brief: as §3
DLD-1 [24] = test: Increase in cytotoxicity in human DLD1 cells at 2 uM after 48 hrs in presence of 2 uM laxaphycin A by RRT assay; type: cell-based; settings: dld-1, 48 h; method in brief: as §3
CCRF-CEM [25] = test: Interaction index, ratio of IC50 for CCRF-CEM cells in presence of 0.4 uM laxaphycin A/IC50 for CCRF-CEM cells; type: functional, Homo sapiens
L929 [26] = test: Cytotoxicity against mouse L929 cells after 48 hrs by Hoechst 33342 assay; type: cell-based; settings: l929, 48 h; method in brief: as §2
DLD-1 [27] = test: Increase in cytotoxicity in human DLD1 cells at 2 uM after 48 hrs in presence of 1 uM laxaphycin A by RRT assay; type: cell-based; settings: dld-1, 48 h; method in brief: as §3
DLD-1 [28] = test: Cytotoxicity against human DLD1cells after 48 hrs by RRT; type: cell-based; settings: dld-1, 48 h; method in brief: as §3
CEM-VLB [29] = test: Antiproliferative activity against vinblastine-resistant CEM/VLB100 after 72 hrs in presence of 0.2 uM laxaphycin A; type: functional, cell-based; settings: Homo sapiens; method in brief: as §1
CEM-VLB [30] = test: Antiproliferative activity against vinblastine-resistant CEM/VLB100 after 72 hrs in presence of 0.4 uM laxaphycin A; type: functional, cell-based; settings: Homo sapiens; method in brief: as §1
[31] = Cytotoxicity against human PA1 cells after 48 hrs by RRT; type: cell-based; settings: pa-1, 48 h; method in brief: as §3
CEM-VLB [32] = test: Interaction index, ratio of IC50 for CEM/VLB100 cells in presence of 1 uM laxaphycin A/IC50 for CEM/VLB100 cells; type: functional, Homo sapiens
CCRF-CEM [33] = test: Antiproliferative activity against drug-sensitive CCRF-CEM cells after 72 hrs in presence of 1 uM laxaphycin A; type: functional, cell-based; settings: Homo sapiens; method in brief: as §1
CEM-VLB [34] = test: Interaction index, ratio of IC50 for CEM/VLB100 cells in presence of 2 uM laxaphycin A/IC50 for CEM/VLB100 cells; type: functional, Homo sapiens
DLD-1 [35] = test: Cytotoxicity against human DLD1cells after 48 hrs by Hoechst 33342 assay; type: cell-based; settings: dld-1, 48 h; method in brief: as §2
MCF7 [36] = test: Cytotoxicity against human MCF7 cells after 48 hrs by RRT; type: cell-based; settings: MCF7, 48 h; method in brief: as §3
CEM-VM1 [37] = test: Antiproliferative activity against teniposide-resistant CEM/VM1 after 72 hrs in presence of 0.2 uM laxaphycin A; type: functional, cell-based; settings: Homo sapiens, CEM-VM1, 72 h; method in brief: as §1
[38] = Cytotoxicity against human […] cells after 48 hrs by RRT; type: cell-based; method in brief: as §3
DLD-1 [39] = test: Survival of human DLD1 cells at 2 uM after 48 hrs by RRT assay; type: functional
Method in brief: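 Adherent cells cultured in Glutamax Eagle's MEM with Earle's salts, fetal calf serum, vitamins, pyruvate, nonessential amino acids, glutamine and gentamycin at 37 °C, 5% CO2. Seeded 5 × 10³ cells/well, 16 h adhesion, then 48 h continuous exposure in 0.5% DMSO, alone or combined. Resazurin (25 µg/mL in MEM) added for 1 h at 37 °C, fluorescence 530/590 nm; survival as percentage of solvent controls after blank subtraction; two independent experiments in triplicate, averaged.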

CEM-VM1 [40] = test: Interaction index, ratio of IC50 for CEM/VM1 cells in presence of 0.4 uM laxaphycin A/IC50 for CEM/VM1 cells; type: functional, Homo sapiens
CCRF-CEM [41] = test: Ratio of IC50 for vinblastine-resistant CEM/VLB100 cells over IC50 for drug-sensitive CCRF-CEM cells; type: functional, Homo sapiens
[42] = Cytotoxicity against vinblastine-resistant CEM/VLB100 cells after 72 hrs; type: cell-based; settings: Homo sapiens, CEM/VLB100, 72 h; method in brief: as §1
[43] = Cytotoxicity against human PA1 cells after 48 hrs by Hoechst 33342 assay; type: cell-based; settings: pa-1, 48 h; method in brief: as §2
CCRF-CEM [44] = test: Antiproliferative activity against drug-sensitive CCRF-CEM cells after 72 hrs in presence of 0.4 uM laxaphycin A; type: functional, cell-based; settings: Homo sapiens; method in brief: as §1
CEM-VLB [45] = test: Interaction index, ratio of IC50 for CEM/VLB100 cells in presence of 0.2 uM laxaphycin A/IC50 for CEM/VLB100 cells; type: functional, Homo sapiens
CCRF-CEM [46] = test: Ratio of IC50 for teniposide-resistant CEM/VM1 cells over IC50 for drug-sensitive CCRF-CEM cells; type: functional, Homo sapiens
CEM-VM1 [47] = test: Interaction index, ratio of IC50 for CEM/VM1 cells in presence of 2 uM laxaphycin A/IC50 for CEM/VM1 cells; type: functional, Homo sapiens
DLD-1 [48] = test: Increase in cytotoxicity in human DLD1 cells at 2 uM after 48 hrs in presence of 1.5 uM laxaphycin A by RRT assay; type: cell-based; settings: dld-1, 48 h; method in brief: as §3
PC-3 [49] = test: Cytotoxicity against human androgen-resistant PC3 cells after 48 hrs by Hoechst 33342 assay; type: cell-based; settings: PC-3, 48 h; method in brief: as §2

CCCCCCC[C@@H]1CC(=O)N[C@@H](C(C)C)C(=O)N[C@@H]([C@@H](O)C(C)C)C(=O)N[C@@H](C)C(=O)N[C@H]([C@@H](O)C(C)C)C(=O)N[C@@H](CCC(N)=O)C(=O)N(C)[C@@H]([C@@H](C)CC)C(=O)N[C@H]([C@@H](O)C(N)=O)C(=O)N[C@@H]([C@@H](C)O)C(=O)N2CCC[C@H]2C(=O)N[C@H](CC(C)C)C(=O)N[C@@H]([C@@H](C)O)C(=O)N1 [LAXAPHYCIN B]
IC50 (CEM-VM1 [1]): 430 nM | Ratio IC50 (CCRF-CEM [2]): 0.56 | Ratio IC50 (CCRF-CEM [3]): 0.32 | IC50 (MCF7 [4]): 500 nM | Ratio IC50 (CEM-VM1 [5]): 0.32 | Activity [6]: Dose-dependent effect | IC50 [7]: 1370 nM | Ratio IC50 (CEM-VLB [8]): 0.56 | Activity [9]: Dose-dependent effect | IC50 (CEM-VLB [10]): 330 nM | IC50 (PC-3 [11]): 800 nM | Activity [12]: Dose-dependent effect | Ratio IC50 (CEM-VM1 [13]): 0.53 | IC50 (CEM-VM1 [14]): 600 nM | Activity (L929 [15]): Dose-dependent effect | IC50 (CCRF-CEM [16]): 350 nM | Ratio IC50 (CCRF-CEM [17]): 0.41 | IC50 (CCRF-CEM [18]): 1110 nM | IC50 [19]: 300 nM | IC50 (CEM-VM1 [20]): 410 nM | IC50 (CEM-VLB [21]): 360 nM | IC50 (CCRF-CEM [22]): 620 nM | IC50 [23]: 400 nM | Activity (DLD-1 [24]): Active | Ratio IC50 (CCRF-CEM [25]): 0.45 | Activity (L929 [26]): Dose-dependent effect | Activity (DLD-1 [27]): Active | Activity (DLD-1 [28]): Dose-dependent effect | IC50 (CEM-VLB [29]): 920 nM | IC50 (CEM-VLB [30]): 570 nM | Activity [31]: Dose-dependent effect | Ratio IC50 (CEM-VLB [32]): 0.35 | IC50 (CCRF-CEM [33]): 410 nM | Ratio IC50 (CEM-VLB [34]): 0.32 | Activity (DLD-1 [35]): Dose-dependent effect | IC50 (MCF7 [36]): 1000 nM | IC50 (CEM-VM1 [37]): 720 nM | Activity [38]: Dose-dependent effect | Activity (DLD-1 [39]): 90% | Ratio IC50 (CEM-VM1 [40]): 0.44 | Ratio IC50 (CCRF-CEM [41]): 0.9 | IC50 [42]: 1020 nM | Activity [43]: Dose-dependent effect | IC50 (CCRF-CEM [44]): 500 nM | Ratio IC50 (CEM-VLB [45]): 0.9 | Ratio IC50 (CCRF-CEM [46]): 1.2 | Ratio IC50 (CEM-VM1 [47]): 0.3 | Activity (DLD-1 [48]): Active | IC50 (PC-3 [49]): 580 nM
